Screening data: PubChem BioAssay, several laboratories
Hits are enriched below; roughly 1.9% of the tested compounds scored in any of these assays.
mHtt clearance – mutant huntingtin protein clearance; HeLa Exon1htt(103Q)mCFP, aggregate imaging; zero = plate's median compound well; inhibition, % at 1.5 µM; 47,000 compounds, 0.42% hits;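 active = inhibition of aggregate fluorescence above about 70%, also judged a hit by eye on the cell image, limit read from the data, passing the limit was not always enough; inconclusive = no rule stated for this call; inactive = not judged a hit on image review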;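 note: cells exposed to compound for three days before fixation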
HEK293 NFkB inh – inhibitors of the PMA/ionomycin-induced NF-kB reporter in HEK293 cells; HEK-293 NF-kB luciferase reporter, luminescence; inhibition, % at 3 µM; 62,000 compounds, 0.21% hits;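 active = inhibition above the mean of all tested compounds plus 3 SD, cut at about 40% in these data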
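Timing: 1 h pretreatment, 16 h stimulation, 37 °C; system: HEK-293 cells with stable firefly luciferase reporter driven by four HIV NF-kB elements; doses: 3 µM once, 0.30% DMSO; measured by: luciferase luminescence; control set: DMSO and 10 µM reference inhibitor; repeats: single test; reagent: PMA plus ionomycin mix as NF-kB-activating stimulus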
SKBR3 24h inh – SK-BR-3 proliferation inhibitors. SK-BR-3 viability, CellTiter-Glo ATP luminescence, 24 h; hits give low values. viability, % at 10 µM. 41,000 compounds, 0.47% hits. AID 847;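 active = viability at or below the median of all test compounds minus 3 SD, in both replicates if run twice, cut at about 45% in these data; inconclusive = duplicate replicates that disagree with each other; inactive = viability above that cutoff in every replicate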
Her2 expr inh – lowers expression of human Her2 kinase; P04626; SKBR-3 HER2 protein level, AlphaScreen, 18-24 h; hits give low values; HER2 level % of control, % at 10 µM; 65,000 compounds, 0.69% hits;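 active = HER2 level under 5% of the carrier-only control; inconclusive = no clear call, values can overlap the other calls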;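 note: lower value means stronger loss of Her2 protein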
Jurkat viability – reduces viability or proliferation of Jurkat cells | 56,000 compounds, 1.2% hits | Jurkat E6.1 viability, ATP luminescence, 48 h | inhibition, % at 4 µM;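 active = inhibition above the mean inhibition of all tested compounds plus 3 SD, cut at about 28% in these data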
Of the large screens only hits and unclear results are named; the others gave an inactive call.

O=C(c1ccc(Cl)c(S(=O)(=O)N2CCOCC2)c1)N1CCN(Cc2ccccc2)CC1	none (no result: HEK293 NFkB inh, SKBR3 24h inh, Her2 expr inh, Jurkat viability)
Oc1ccc(-c2nc(-c3ccc(O)c(O)c3)cs2)cc1	Jurkat viability 96.8 (no result: mHtt clearance, SKBR3 24h inh)
Cc1cc(NC(=O)CSc2nc(-c3ccco3)cc(C(F)(F)F)n2)no1	Jurkat viability 59.4
O=C(CSc1nnc(-c2ccco2)n1Cc1ccco1)Nc1ccccc1	none (no result: HEK293 NFkB inh, SKBR3 24h inh, Her2 expr inh, Jurkat viability)
COc1ccccc1-c1nnc2sc(-c3ccc(N(C)C)cc3)nn12	HEK293 NFkB inh 55.1, Jurkat viability 99.2 (no result: mHtt clearance)
C=CCc1ccc(OCCOCCOc2ccccc2[N+](=O)[O-])c(OC)c1	none (no result: HEK293 NFkB inh, SKBR3 24h inh, Her2 expr inh, Jurkat viability)
Cc1ccc2[nH]c(-c3ccccc3)cc(=O)c2c1	Jurkat viability 98.4 (no result: SKBR3 24h inh)
CCOC(=O)COc1cccc2c(=O)n(CC(=O)NCc3ccc4c(c3)OCO4)ccc12	Jurkat viability 50.7 (no result: SKBR3 24h inh)
On1onc2c3cc(-c4ccccc4)nc3ccc21	mHtt clearance inconclusive, Jurkat viability 98.4 (no result: SKBR3 24h inh)
COC(=O)C1Cc2c([nH]c3ccccc23)CN1 (configuration not stated)	Her2 expr inh -19.1
CNC(=O)c1c(C)nc(SCC(=O)NCc2ccc(OC)cc2)c(C#N)c1-c1ccco1	Her2 expr inh -33 (no result: mHtt clearance, SKBR3 24h inh)
COCc1cc(C)nc(Nc2ccc(C)c(C)c2)c1C#N	Her2 expr inh -3.1 (no result: SKBR3 24h inh)
COc1ccc(NC(=O)Cc2nn(C)c(=O)c3ccccc23)c2ncccc12	none (no result: mHtt clearance)
CCOc1ccc(-c2nnn(CC(=O)NCc3ccc4c(c3)OCO4)n2)cc1	mHtt clearance 75.7 (no result: HEK293 NFkB inh, SKBR3 24h inh, Her2 expr inh, Jurkat viability)
OCCSc1nc(-c2cccnc2)nc2ccccc12	none (no result: Jurkat viability)
CCOC(=O)C(C)Sc1nc2c(cnn2-c2ccc(C)cc2)c(=O)[nH]1 (configuration not stated)	Jurkat viability 49.8 (no result: mHtt clearance, SKBR3 24h inh)
Cc1nc(SCC(=O)N2CCN(c3ccccc3)CC2)c2c(=O)n(C)c(=O)n(C)c2n1	none (no result: mHtt clearance, SKBR3 24h inh)
COCc1cc(C)nc(Nc2ccc(C)cc2C)c1C#N	SKBR3 24h inh 38.0 (no result: mHtt clearance)
CCOC(=O)C1=C(C)N=c2s/c(=C\c3ccncc3)c(=O)n2C1c1ccc2c(c1)OCO2 (configuration not stated)	Her2 expr inh -75.3 (no result: mHtt clearance, Jurkat viability)
Cn1c(=O)c2c(nc(SCc3cccnc3)n2Cc2ccc(F)cc2)n(C)c1=O	none
O=C(Nc1ccc(-c2noc(COc3ccccc3Cl)n2)cc1)c1ccco1	none (no result: mHtt clearance, SKBR3 24h inh, Jurkat viability)
Cc1nc2nc(-c3ccco3)nn2c(C)c1Cl	Her2 expr inh -8.6 (no result: mHtt clearance)
COc1ccc(C(=O)N2CCN(C(=O)c3cc(OC)c(OC)c(OC)c3)CC2)cc1	none (no result: mHtt clearance)
COc1cc(C)c(C(C)C)cc1S(=O)(=O)n1cnc(C)c1	Jurkat viability 85.1 (no result: mHtt clearance, SKBR3 24h inh)
Cc1cccc(NC(=O)Cc2noc3ccccc23)c1	mHtt clearance 84.0 (no result: HEK293 NFkB inh, SKBR3 24h inh, Her2 expr inh, Jurkat viability)
CN(C)c1ccc(-c2nn3c(-c4ccncc4)nnc3s2)cc1	none (no result: mHtt clearance)
COc1ccc(-c2noc(CCCC(=O)O)n2)cc1	HEK293 NFkB inh 52.3 (no result: mHtt clearance)
Cc1noc(C)c1CSc1nc2[nH]ncc2c(=O)n1-c1ccccc1	Jurkat viability 83.3 (no result: mHtt clearance)
CN(C)C=Nc1ncc2c([nH]c3ccccc32)c1C#N	none
COc1ccccc1-c1nnc2sc(-c3cnccn3)nn12	none (no result: mHtt clearance)
COc1ccc(S(=O)(=O)n2nc(OC(=O)c3ccccc3Br)cc2N)cc1	none (no result: mHtt clearance)
O=c1[nH]cnc2c1cnn2Cc1ccccc1	none (no result: mHtt clearance, HEK293 NFkB inh, Jurkat viability)
COc1ccc(C(O)C(CN2CCOCC2)c2ccccc2)cc1F (configuration not stated)	none
CCc1c(C)c2nncn2[nH]c1=O	none (no result: mHtt clearance)
CCN(CC)c1ccc2c(c1)OC(N)=C(C#N)C2c1cccnc1 (configuration not stated)	HEK293 NFkB inh 52.7, Jurkat viability 97.0 (no result: mHtt clearance)
Cc1cc2ncn(S(=O)(=O)c3ccc(S(=O)(=O)N4CCCCCC4)cc3)c2cc1C	mHtt clearance 71.4 (no result: HEK293 NFkB inh, SKBR3 24h inh, Her2 expr inh, Jurkat viability)
Cc1ccc2occ(C(c3nnnn3Cc3ccccc3)N3CCOCC3)c(=O)c2c1 (configuration not stated)	none
CCOc1ccc(N2C(=O)CC(NCc3ccc(F)cc3)C2=O)cc1 (configuration not stated)	none
CCc1ccccc1N1C[C@@]23C=C[C@@H](O2)C(C(=O)OCC(C)C)[C@H]3C1=O (some centres not stated)	none
CSc1nc(-c2ccccc2)nc2[nH]ccc(=O)c12	none
CCCn1c(=O)n(C)c(=O)c2c3oc(=O)c(NC(=O)c4ccc(F)cc4)cc3[nH]c21	none (no result: mHtt clearance, SKBR3 24h inh)
O=C(CSc1nnc(-c2ccccc2)n1Cc1ccco1)Nc1ccc(S(=O)(=O)N2CCCC2)cc1	mHtt clearance 83.8 (no result: HEK293 NFkB inh, SKBR3 24h inh, Her2 expr inh, Jurkat viability)
CS(=O)(=O)n1nc(OC(=O)c2cccc3ccccc23)cc1N	SKBR3 24h inh 42.4
COc1cccc2sc(Nc3nnc(-c4ccccc4Cl)o3)nc12	Jurkat viability 67 (no result: mHtt clearance, SKBR3 24h inh)
Cc1noc(C)c1C(=O)N1CCc2ccccc2C1	Her2 expr inh -16.0 (no result: mHtt clearance)
CCOC(=O)c1c(COc2ccccc2)oc2ccc(O)cc12	Jurkat viability 45.3 (no result: SKBR3 24h inh)
CC1CC(C)CN(S(=O)(=O)c2ccc(C(=O)NCCCn3ccnc3)cc2)C1 (configuration not stated)	Jurkat viability 100.7 (no result: mHtt clearance, SKBR3 24h inh)
O=C(Nc1nnc(CCN2CCOCC2)s1)C1CCCCC1	none
CCOc1ccc(-c2noc(CCC(=O)O)n2)cc1	none (no result: SKBR3 24h inh)
CCOc1ccc(S(=O)(=O)n2nnc3ccccc32)cc1C	mHtt clearance 74.5
